Data set [1] relates to impulsive action in the 5-CSRT task. As to conditions: cited from earlier work.
In a further data set the target is 5-HT2AR (Homo sapiens, UniProt P28223). The data set can be described thus: intracellular calcium release in 5-HT2AR–CHO cells. The class given is cell-based. Particulars: for Cai2+ release, peptide alone, in 5-HT2AR–CHO cells: 15 min, peptide alone (data not shown); for effect on 5-HT-mediated Cai2+ release in 5-HT2AR–CHO cells: 15 min preincubation, 10 nM 5-HT.

The next data set concerns 5-HT2CR. Particulars: for Cai2+ release, peptide alone (unstimulated): no agonist, fluorescence; for effect on 5-HT-evoked Cai2+ release: ANOVA main effect.
Another data set is described as follows: circular dichroism. Type of data set: physicochemical. As to conditions: in water; 3L4F 300 μM, 3L4F-F1 100 and 300 μM; three independent trials. In general terms: Circular dichroism is the unequal absorption of left and right circularly polarised light.
For data set [2], the system named is male Sprague Dawley rats. As to the kind of experiment: spontaneous locomotor activity. Type of data set: in vivo, rat. As to conditions: i.p.
Data set [3] concerns male Sprague Dawley rats. As to the kind of experiment: 1-choice serial reaction time. The class given is in vivo, rat. Particulars: i.p.; for % Accuracy / % Omissions / Latency to start / Response latency / Time to finish: mean ± SEM; for number of reinforcers earned (combination study) / premature responses (combination study): alone or combined. The essentials:
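Male Sprague Dawley rats (225–325 g) were housed two per cage and food-restricted to 90% of free-feeding weight. They were trained until stable: >80% accuracy and <20% omissions for five consecutive sessions at the final stage (0.5 s stimulus, 5 s limited hold, 5 s ITI), with <15% variability. Test compound or saline vehicle was given i.p. 15 min pre-session. Data were analysed by one-way repeated-measures ANOVA with Dunnett's test versus saline.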

For data set [4], the system named is 5-HT2CR and PTEN protein expression, 5-HT2CR–CHO cells. As to the kind of experiment: Western blot of protein expression in 5-HT2CR–CHO cells. Type of data set: cell-based, human 5-HT2CR; CHO cells. As to conditions: 1 pM, 15 min preincubation. The essentials:
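Cells were rinsed in ice-cold Krebs' solution, pelleted, and homogenized in HEPES/EDTA/EGTA/DTT buffer containing protease and phosphatase inhibitors. The membrane pellet from differential centrifugation was resuspended in buffer with 400 mM NaCl and 0.5% NP-40. Protein was quantified by BCA, reduced and heated at 70°C for 20 min, run on 4–12% Bis-Tris SDS-PAGE and transferred to PVDF. Blots were probed with primary antibody overnight and secondary for 45 min, then read by infrared imaging.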
Background: A western blot detects proteins with antibodies after separation by electrophoresis.

Data set [5] concerns 5-HT2CR–PTEN complex in VTA. As to the kind of experiment: co-IP of 5-HT2CR–PTEN complex in rat VTA after systemic administration. As to conditions: 10 μmol/kg, i.p., killed 5 min later, relative to vehicle (saline). Type of data set: in vivo.
[6] abbreviates: 15 min preincubation, Calcium 4 dye.
Setting [7] is: TAT–3L4F 0.1 μmol/kg, WAY163909 1 mg/kg, alone or combined.
The mark [8] stands for this setting: TAT–3L4F 0.1 μmol/kg, WAY163909 1 mg/kg, alone or combined, p < 0.05.
Where [9] appears, read: 0.5 and 1 mg/kg, versus saline, p < 0.05.
[10] abbreviates: TAT–3L4F 0.3 μmol/kg, WAY163909 0.1 mg/kg, versus saline.
Where [11] appears, read: WAY163909 0.1 mg/kg, combination study.
Setting [12] is: 15 min preincubation, 1 nM 5-HT.
Setting [13] is: 1 μmol/kg, versus saline, p < 0.05.
Where [14] appears, read: TAT–3L4F 0.3 μmol/kg, combination study.

Where two headings read alike, the source gives them in different places. Where only a bound is given, the exact number is not on record here.

Sequence of 5-HT2AR (P28223 whole entry): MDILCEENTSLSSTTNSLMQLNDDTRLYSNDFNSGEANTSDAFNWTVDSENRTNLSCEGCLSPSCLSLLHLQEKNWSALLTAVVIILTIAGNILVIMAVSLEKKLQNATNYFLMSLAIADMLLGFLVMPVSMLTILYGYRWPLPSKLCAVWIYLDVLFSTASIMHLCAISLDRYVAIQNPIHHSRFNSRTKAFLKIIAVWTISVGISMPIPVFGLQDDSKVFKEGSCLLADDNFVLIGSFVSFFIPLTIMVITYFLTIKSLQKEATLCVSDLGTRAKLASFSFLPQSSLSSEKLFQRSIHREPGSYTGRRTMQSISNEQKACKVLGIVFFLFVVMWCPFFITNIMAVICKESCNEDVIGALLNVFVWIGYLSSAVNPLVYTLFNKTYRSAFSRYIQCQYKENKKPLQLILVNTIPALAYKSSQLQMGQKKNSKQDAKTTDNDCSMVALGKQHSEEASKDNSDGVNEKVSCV

Take `Cc1cc2c(cc1Cl)N(C(=O)Nc1ccc(Oc3cccnc3C)nc1)CC2.Cl.Cl` [SB242084, 6-chloro-5-methyl-1-((2-(2-methylpyrid-3-yloxy)pyrid-5-yl)carbamoyl)indoline dihydrochloride]: in data set [1] (ref Winstanley et al., 2004b, Fletcher et al., 2007), the “impulsive action by premature responses in the 5-CSRT task” value was “increase impulsive action”.

As to Ac-PNQDQNAR-NH2 [3L4F-F1], at 5-HT2AR, the “Cai2+ release, peptide alone, in 5-HT2AR–CHO cells” value is “did not induce Cai2+ release” and the “effect on 5-HT-mediated Cai2+ release in 5-HT2AR–CHO cells” value (shortened to “effect on 5-HT-mediated Cai2+ release”) is recorded as “did not induce Cai2+ release or alter Cai2+ release evoked by 10 nM 5-HT”. The “Cai2+ release, peptide alone (unstimulated)” value (shortened to “Cai2+ release … (unstimulated)”) in the data set on 5-HT2CR (setting [6]) is on record as “did not induce Cai2+ release”. The “concentrations that significantly increased Cai2+ release versus 1 nM 5-HT” value with 5-HT2CR (15 min preincubation, 1 nM 5-HT, Calcium 4 dye, FlexStation3, p < 0.05) is on record as 10 ^−13 to 10 ^−9 M. In the data set “circular dichroism”, the “CD signal at 222 nm” value is “shallow inflection point at 222 nm” and the “α-helix content by CD” value is given as 10–30%.

On to `c1cc2c3c(c1)[C@H]1CCC[C@H]1N3CCNC2` [WAY163909, (7bR, 10aR)-1,2,3,4,8,9,10,10a-octa-hydro-7bH-cyclopenta-(b)(1,4)diazepino (6,7,1hi)indole], for which, in the data set on male Sprague Dawley rats [2] (setting [7]), the “total vertical activity, 70 min (combination study)” value was “No main effect of treatment was observed for vertical activity” and the “vertical activity, 5-min bins (combination study)” value is given as “No main effect of treatment”. In the data set with male Sprague Dawley rats [2] (setting [8]), the “central ambulation, 5-min bins (combination study)” value was “significantly reduced central ambulation versus saline at 10 min”; the “peripheral ambulation, 5-min bins (combination study)” value is “significantly reduced peripheral ambulation versus saline at 5 and 10 min”; the “total central ambulation, 70 min (combination study)” value is listed as “but not either ligand alone”. In addition, the “total horizontal ambulation, 70 min (combination study)” value in the data set on male Sprague Dawley rats [2] (TAT–3L4F 0.1 μmol/kg, WAY163909 1 mg/kg, alone or combined, versus saline) is listed as “neither ligands tested alone at chosen doses altered total horizontal ambulation”. Also, in the data set with male Sprague Dawley rats [3] (0.05 mg/kg), the “% Accuracy” value worked out at 100.52 ± 0.4%, the “% Omissions” value stood at 6.23 ± 1.1%, the Latency to start is 0.69 ± 0.2 s and the Response latency came to 2.75 ± 0.4 s. Also, the Time to finish in the data set with male Sprague Dawley rats [3] (0.05 mg/kg) is on record as 933.62 ± 29.4 s. Moreover, in the data set on male Sprague Dawley rats [3] (0.1 mg/kg, dose-response study), the “% Accuracy” value is on record as 100.72 ± 0.5%, the “% Omissions” value came out at 5.40 ± 0.9%, the Latency to start is 1.13 ± 0.2 s and the Response latency is given as 2.57 ± 0.2 s. In addition, the Time to finish in the data set on male Sprague Dawley rats [3] (0.1 mg/kg, dose-response study) is given as 923.55 ± 16.5 s. Moreover, in the data set with male Sprague Dawley rats [3] (0.2 mg/kg), the “% Accuracy” value is recorded as 100.15 ± 0.7%, the “% Omissions” value is listed as 6.26 ± 1.6%, the Latency to start came to 0.85 ± 0.2 s and the Response latency amounted to 2.84 ± 0.4 s. The molecule further had a Time to finish with male Sprague Dawley rats [3] (0.2 mg/kg) of 941.12 ± 34.9 s. For the same molecule, in the data set on male Sprague Dawley rats [3] (0.5 mg/kg), the “% Accuracy” value came out at 100.61 ± 0.4%, the “% Omissions” value is 5.85 ± 0.9%, the Latency to start came out at 0.62 ± 0.1 s and the Response latency is 2.54 ± 0.2 s. In addition, the Time to finish with male Sprague Dawley rats [3] (0.5 mg/kg) was 926.23 ± 17.3 s. Also, in the data set on male Sprague Dawley rats [3] (1 mg/kg), the “% Accuracy” value came out at 101.48 ± 0.6%, the “% Omissions” value stood at 8.94 ± 0.7%, the Latency to start is on record as 1.11 ± 0.2 s and the Response latency stood at 3.06 ± 0.4 s. This molecule also returned a Time to finish in the data set with male Sprague Dawley rats [3] (1 mg/kg) of 981.14 ± 33.7 s. Besides, in the data set with male Sprague Dawley rats [3] (setting [9]), the “number of reinforcers earned” value was “increased the number of reinforcers earned versus saline” and the premature responses entry was “decreased premature responses versus saline”. In the data set on male Sprague Dawley rats [3] (setting [10]), the “number of reinforcers earned (combination study)” value was “Neither 0.3 μmol/kg TAT–3L4F nor 0.1 mg/kg WAY163909 alone altered the number of reinforcers earned versus saline” and the “premature responses (combination study)” value is “Neither 0.3 μmol/kg TAT–3L4F nor 0.1 mg/kg WAY163909 alone altered premature responses”. Also, in the data set on male Sprague Dawley rats [3] (setting [11]), the “% Accuracy” value came to 100.21 ± 0.8%, the “% Omissions” value is recorded as 5.45 ± 1.0%, the Latency to start came out at 1.11 ± 0.3 s and the Response latency is reported as 2.83 ± 0.5 s. Besides, the Time to finish in the data set with male Sprague Dawley rats [3] (setting [11]) was 948.78 ± 37.7 s. For the same molecule, the “additional measures of task performance” value with male Sprague Dawley rats [3] (accuracy, motivation, motility indices) is “did not alter additional measures of task performance, including accuracy, motivation, or motility indices”. The “impulsive action by premature responses in the 5-CSRT task” value in data set [1] (ref Navarra et al., 2008) is listed as “potently suppress”.

For the molecule Ac-QNARRRKK-NH2 [3L4F-F2], on 5-HT2AR, the “Cai2+ release, peptide alone, in 5-HT2AR–CHO cells” value is reported as “did not induce Cai2+ release” and the “effect on 5-HT-mediated Cai2+ release” value was “did not induce Cai2+ release or alter Cai2+ release evoked by 10 nM 5-HT”. Also, in the data set with 5-HT2CR (setting [6]), the “Cai2+ release … (unstimulated)” value is on record as “did not induce Cai2+ release”. In addition, the “effect on 5-HT-evoked Cai2+ release” value in the data set with 5-HT2CR (setting [12]) is “No main effect”.

In the case of Ac-RRKKKERR-NH2 [3L4F-F3], on 5-HT2AR, the “Cai2+ release, peptide alone, in 5-HT2AR–CHO cells” value is recorded as “did not induce Cai2+ release” and the “effect on 5-HT-mediated Cai2+ release” value was “did not induce Cai2+ release or alter Cai2+ release evoked by 10 nM 5-HT”. Further, in the data set with 5-HT2CR (setting [6]), the “Cai2+ release … (unstimulated)” value is on record as “did not induce Cai2+ release”. For the same molecule, the “effect on 5-HT-evoked Cai2+ release” value in the data set with 5-HT2CR (setting [12]) is on record as “No main effect”.

As for Ac-PNQDQNARRRKKKERR-NH2 [3L4F], the “membrane protein expression levels of 5-HT2CR or PTEN” value in data set [4] is “unchanged”. For the same molecule, on 5-HT2AR, the “Cai2+ release, peptide alone, in 5-HT2AR–CHO cells” value is recorded as “nor did it alter Cai2+ release when tested alone” and the “effect on 5-HT-mediated Cai2+ release” value is given as “did not potentiate 5-HT-mediated (10 nM) Cai2+ release”. Further, the “cellular entry without TAT conjugation” value with 5-HT2CR is reported as “TAT conjugation is not necessary for cellular entry”. For the same molecule, the “Emax of 5-HT-evoked Cai2+ release in presence of peptide” value in the data set on 5-HT2CR (1 pM peptide, 15 min, 5-HT concentration response, p < 0.05) is on record as 120.7 % of maximal response for 5-HT. Further, the “Cai2+ release … (unstimulated)” value with 5-HT2CR (setting [6]) is “did not alter unstimulated Cai2+ release”. Further, in “circular dichroism”, the “CD signal at 222 nm” value was “clear inflection point at 222 nm” and the “α-helix content by CD” value is < 50%.

Take “Ac-YGRKKRRQRRRPNPDQKPRRKKKEKR-NH2 [rat TAT–3L4F]”: in the data set with male Sprague Dawley rats [2] (0.1 μmol/kg, alone), the “effect across multiple activity measures” value is “ineffective across multiple activity measures”. Moreover, the “horizontal ambulation, 5-min bins” value in the data set on male Sprague Dawley rats [2] (1 μmol/kg, 15 min before test, versus saline, p < 0.05) was “significantly reduced horizontal ambulation versus saline at 5, 10, and 15 min”. In the data set with male Sprague Dawley rats [2] (setting [13]), the “total horizontal ambulation, 70 min” value was “significantly reduced total horizontal ambulation versus saline” and the “total peripheral ambulation, 70 min” value is on record as “significantly reduced peripheral ambulation versus saline”. In the data set with male Sprague Dawley rats [2] (0.1 or 1 μmol/kg), the “central ambulation, 5-min bins” value is reported as “No main effect of treatment” and the “vertical activity, 5-min bins” value is “No main effect of treatment”. In the data set on male Sprague Dawley rats [2] (setting [7]), the “total vertical activity, 70 min (combination study)” value was “No main effect of treatment was observed for vertical activity” and the “vertical activity, 5-min bins (combination study)” value is “No main effect of treatment”. Moreover, in the data set on male Sprague Dawley rats [2] (setting [8]), the “total central ambulation, 70 min (combination study)” value was “but not either ligand alone”. For the same molecule, the “intensity of PTEN immunoreactive band after IP for 5-HT2CR, VTA” value in data set [5] is listed as “attenuated relative to vehicle (saline) treatment”. In addition, in the data set on male Sprague Dawley rats [3] (setting [10]), the “number of reinforcers earned (combination study)” value was “Neither 0.3 μmol/kg TAT–3L4F nor 0.1 mg/kg WAY163909 alone altered the number of reinforcers earned versus saline” and the “premature responses (combination study)” value was “Neither 0.3 μmol/kg TAT–3L4F nor 0.1 mg/kg WAY163909 alone altered premature responses”. For the same molecule, in the data set with male Sprague Dawley rats [3] (setting [14]), the “% Accuracy” value worked out at 98.69 ± 0.6%, the “% Omissions” value is 4.77 ± 1.0%, the Latency to start is 1.00 ± 0.6 s and the Response latency is on record as 2.19 ± 0.2 s. Moreover, the Time to finish with male Sprague Dawley rats [3] (setting [14]) came to 875.10 ± 15.3 s.

The values are drawn from publication PMC3711763 (The Journal of neuroscience : the official journal of the …, 2013).
